≈ marks a conversion by molar mass, not a printed value.
Columns and labels:
Format in all cases: functional
Pseudomonas aeruginosa [1] = test: Antibacterial activity against GIM-1 expressing Pseudomonas aeruginosa isolate 197 after 18 to 24 hrs by two-fold broth microdilution assay
Method in brief: (§1)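 CLSI two-fold broth microdilution was used. Compounds were dissolved in DMSO, brought to 10 mg/mL in medium, then serially diluted in Mueller Hinton broth over 400–0.09 µg/mL. Overnight MHB cultures were diluted to 10^6 CFU/mL, and 10 µL was added per well. Plates were incubated 18–24 h at 37 °C, then 0.2 mg/mL INT was added for 30 min at 37 °C. MIC was the lowest concentration with no visible growth or pink colour, triplicate.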

Acinetobacter baumannii = test: Antibacterial activity against SIM-1 expressing Acinetobacter baumannii isolate 170 after 18 to 24 hrs by two-fold broth microdilution assay
Method in brief: (§2)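 CLSI two-fold broth microdilution. Compounds dissolved in DMSO, 10 mg/mL stock, serially diluted to 400–0.09 µg/mL in Mueller Hinton broth. Wells inoculated with 10^6 CFU/mL bacteria and incubated 18–24 h at 37 °C. 0.2 mg/mL INT added for 30 min. MIC taken as the lowest concentration with no visible growth or pink colour. Triplicate.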

Aeromonas caviae [2] = test: Antibacterial activity against TEM-1/CTX-M-15 expressing Aeromonas caviae isolate 260 after 18 to 24 hrs by two-fold broth microdilution assay; method in brief: as §1
Aeromonas caviae [3] = test: Antibacterial activity against […] expressing Aeromonas caviae isolate 258 after 18 to 24 hrs by two-fold broth microdilution assay; method in brief: as §1
Aeromonas hydrophila [4] = test: Antibacterial activity against TEM-1/SHV-12 expressing Aeromonas hydrophila isolate 268 after 18 to 24 hrs by two-fold broth microdilution assay; method in brief: as §1
Kluyvera intermedia = test: Antibacterial activity against TEM-1/SHV-12/[…] expressing Enterobacter intermedius isolate 243 after 18 to 24 hrs by two-fold broth microdilution assay; method in brief: as §1
Klebsiella pneumoniae [5] = test: Antibacterial activity against TEM-1/SHV-12 expressing Klebsiella pneumoniae isolate 303 after 18 to 24 hrs by two-fold broth microdilution assay; method in brief: as §1
Escherichia coli [6] = test: Antibacterial activity against […] expressing Escherichia coli isolate 235 after 18 to 24 hrs by two-fold broth microdilution assay; method in brief: as §2
Escherichia coli [7] = test: Antibacterial activity against TEM-1/SHV-12 expressing Escherichia coli isolate 237 after 18 to 24 hrs by two-fold broth microdilution assay; method in brief: as §2
Enterobacter cloacae [8] = test: Antibacterial activity against CTX-15 expressing Enterobacter cloacae isolate 51 after 18 to 24 hrs by two-fold broth microdilution assay
Enterobacter cloacae [9] = test: Antibacterial activity against TEM-1/CTX-M-15 expressing Enterobacter cloacae isolate 62 after 18 to 24 hrs by two-fold broth microdilution assay
Enterobacter cloacae [10] = test: Antibacterial activity against TEM-1/SHV-12 expressing Enterobacter cloacae isolate 306 after 18 to 24 hrs by two-fold broth microdilution assay
[11] = tested on: Stenotrophomonas maltophilia; test: Antibacterial activity against […] expressing Stenotrophomonas maltophilia isolate 125 after 18 to 24 hrs by two-fold broth microdilution assay; method in brief: as §1
Aeromonas hydrophila [12] = test: Antibacterial activity against Aeromonas hydrophila FNSST 014 after 18 to 24 hrs by two-fold broth microdilution assay; method in brief: as §1
Pseudomonas aeruginosa [13] = test: Antibacterial activity against Pseudomonas aeruginosa FNSST 982 after 18 to 24 hrs by two-fold broth microdilution assay; method in brief: as §1
Klebsiella pneumoniae [14] = test: Antibacterial activity against Klebsiella pneumoniae FNSST 011 after 18 to 24 hrs by two-fold broth microdilution assay; method in brief: as §1
Escherichia coli [15] = test: Antibacterial activity against Escherichia coli FNSST 982 after 18 to 24 hrs by two-fold broth microdilution assay; method in brief: as §1
Clostridium perfringens [16] = test: Antibacterial activity against Clostridium perfringens FNSST 4999 after 18 to 24 hrs by two-fold broth microdilution assay; method in brief: as §2
Staphylococcus aureus [17] = test: Antibacterial activity against Staphylococcus aureus ATCC 25923 after 18 to 24 hrs by two-fold broth microdilution assay; method in brief: as §1
Enterococcus faecalis [18] = test: Antibacterial activity against Enterococcus faecalis ATCC 29212 after 18 to 24 hrs by two-fold broth microdilution assay; method in brief: as §1
Bacillus cereus [19] = test: Antibacterial activity against Bacillus cereus ATCC 11778 after 18 to 24 hrs by two-fold broth microdilution assay; method in brief: as §1
Aspergillus fumigatus = test: Antifungal activity against Aspergillus fumigatus FNSST 3833 assessed as diameter of zone of inhibition at 250 ug/disc after 72 hrs by disc diffusion method; conditions: FNSST 3833, 72 h, read-out: DIZ
Method in brief: (§3)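 Fungi were grown overnight at 30 °C in Sabouraud dextrose broth to 10^4 cfu/mL, and 100 µL was spread on Sabouraud dextrose agar. 6 mm discs carried 250 µg (25 µL of a 10 mg/mL stock in 96% ethanol), with ethanol as the negative control. Incubation was at 30 °C for 48 h (yeast) or 72 h (molds). Zone diameter was read including the disc, in triplicate, mean ± SE.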

Talaromyces funiculosus = test: Antifungal activity against Penicillium funiculosum FNSST 3724 assessed as diameter of zone of inhibition at 250 ug/disc after 72 hrs by disc diffusion method; conditions: FNSST 3724, 72 h, read-out: DIZ; method in brief: as §3
Aeromonas hydrophila [20] = test: Antibacterial activity against Aeromonas hydrophila FNSST 014 assessed as diameter of zone of inhibition at 250 ug/disc after 24 hrs by disc diffusion method; conditions: FNSST 014, 24 h, read-out: DIZ
Method in brief: (§4)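 Bacteria were grown overnight at 37 °C in TSB to about 10^6 cfu/mL, and 100 µL was spread on Mueller Hinton agar. Sterile 6 mm discs were each loaded with 25 µL of a 10 mg/mL stock in 96% ethanol, giving 250 µg/disc. Ethanol served as the negative control. Plates were incubated 24 h at 37 °C. Inhibition zone diameter was measured including the disc, in triplicate, as mean ± SE.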

Pseudomonas aeruginosa [21] = test: Antibacterial activity against Pseudomonas aeruginosa FNSST 982 assessed as diameter of zone of inhibition at 250 ug/disc after 24 hrs by disc diffusion method; conditions: FNSST 982, 24 h, read-out: DIZ; method in brief: as §4
Klebsiella pneumoniae [22] = test: Antibacterial activity against Klebsiella pneumoniae FNSST 011 assessed as diameter of zone of inhibition at 250 ug/disc after 24 hrs by disc diffusion method; conditions: FNSST 011, 24 h, read-out: DIZ; method in brief: as §4
Escherichia coli [23] = test: Antibacterial activity against Escherichia coli FNSST 982 assessed as diameter of zone of inhibition at 250 ug/disc after 24 hrs by disc diffusion method; conditions: FNSST 982, 24 h, read-out: DIZ; method in brief: as §4
Clostridium perfringens [24] = test: Antibacterial activity against Clostridium perfringens FNSST 4999 assessed as diameter of zone of inhibition at 250 ug/disc after 24 hrs by disc diffusion method; conditions: FNSST 4999, 24 h, read-out: DIZ
Method in brief: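 Disc diffusion per CLSI: 100 µL of 10^6 cfu/mL bacterial suspension spread on Mueller Hinton agar. 6 mm discs loaded with 25 µL of 10 mg/mL compound stock in 96% ethanol (250 µg/disc); ethanol as negative control. Incubated 24 h at 37 °C. Inhibition zone diameter measured in mm including the disc, triplicate, reported as mean ± SE.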

Staphylococcus aureus [25] = test: Antibacterial activity against Staphylococcus aureus ATCC 25923 assessed as diameter of zone of inhibition at 250 ug/disc after 24 hrs by disc diffusion method; conditions: ATCC 25923, 24 h, read-out: DIZ; method in brief: as §4
Enterococcus faecalis [26] = test: Antibacterial activity against Enterococcus faecalis ATCC 29212 assessed as diameter of zone of inhibition at 250 ug/disc after 24 hrs by disc diffusion method; conditions: ATCC 29212, 24 h, read-out: DIZ; method in brief: as §4
Bacillus cereus [27] = test: Antibacterial activity against Bacillus cereus ATCC 11778 assessed as diameter of zone of inhibition at 250 ug/disc after 24 hrs by disc diffusion method; conditions: ATCC 11778, 24 h, read-out: DIZ; method in brief: as §4
Candida albicans = test: Antifungal activity against Candida albicans ATCC 10231 assessed as diameter of zone of inhibition at 250 ug/disc after 48 hrs by disc diffusion method; conditions: ATCC 10231, 48 h, read-out: DIZ; method in brief: as §3
Escherichia coli [28] = test: Antibacterial activity against […] expressing Escherichia coli isolate 4024 after 18 to 24 hrs by two-fold broth microdilution assay; method in brief: as §2

Row | Structure (SMILES) | MIC (Pseudomonas aeruginosa [1]) [µg/mL] | MIC (Acinetobacter baumannii) [µg/mL] | MIC (Aeromonas caviae [2]) [µg/mL] | MIC (Aeromonas caviae [3]) [µg/mL] | MIC (Aeromonas hydrophila [4]) [µg/mL] | MIC (Kluyvera intermedia) [µg/mL] | MIC (Klebsiella pneumoniae [5]) [µg/mL] | MIC (Escherichia coli [6]) [µg/mL] | MIC (Escherichia coli [7]) [µg/mL] | MIC (Enterobacter cloacae [8]) [µg/mL] | MIC (Enterobacter cloacae [9]) [µg/mL] | MIC (Enterobacter cloacae [10]) [µg/mL] | MIC [11] [µg/mL] | MIC (Aeromonas hydrophila [12]) [µg/mL] | MIC (Pseudomonas aeruginosa [13]) [µg/mL] | MIC (Klebsiella pneumoniae [14]) [µg/mL] | MIC (Escherichia coli [15]) [µg/mL] | MIC (Clostridium perfringens [16]) [µg/mL] | MIC (Staphylococcus aureus [17]) [µg/mL] | MIC (Enterococcus faecalis [18]) [µg/mL] | further results
1 | O=C(O)c1cn(C2CC2)c2cc(N3CCNCC3)c(F)cc2c1=O [CIPROFLOXACIN] | > 4 | 0.5 (≈ 1.51 µM) | 1 (≈ 3.02 µM) | 0.5 (≈ 1.51 µM) | 2 (≈ 6.04 µM) | 0.5 (≈ 1.51 µM) | 2 (≈ 6.04 µM) | – | – | – | – | – | – | – | – | – | – | – | – | – | –
2 | C[C@@H](O)[C@H]1C(=O)N2C(C(=O)O)=C(SCCNC=N)C[C@H]12 [IMIPENEM ANHYDROUS] | > 8 | 8 (≈ 26.7 µM) | 2 (≈ 6.68 µM) | 0.25 (≈ 0.835 µM) | 0.06 (≈ 0.2 µM) | 0.12 (≈ 0.401 µM) | 0.12 (≈ 0.401 µM) | 0.06 (≈ 0.2 µM) | 0.125 (≈ 0.418 µM) | 8 (≈ 26.7 µM) | 0.25 (≈ 0.835 µM) | 0.25 (≈ 0.835 µM) | 0.12 (≈ 0.401 µM) | – | – | – | – | – | – | – | –
3 | Cc1ccc(-n2ccnc2/C=N/O)cc1 | – | – | – | – | – | – | – | – | – | – | – | – | – | 25 (≈ 124 µM) | 50 (≈ 248 µM) | 100 (≈ 497 µM) | 25 (≈ 124 µM) | 100 (≈ 497 µM) | 32 (≈ 159 µM) | 50 (≈ 248 µM) | MIC (Bacillus cereus [19]): 50 µg/mL (≈ 248 µM); zone of inhibition at 250 µg/disc (Aspergillus fumigatus): 16.3 mm; zone of inhibition at 250 µg/disc (Talaromyces funiculosus): 15.4 mm; zone of inhibition at 250 µg/disc (Aeromonas hydrophila [20]): 15.7 mm; zone of inhibition at 250 µg/disc (Pseudomonas aeruginosa [21]): 10.9 mm; zone of inhibition at 250 µg/disc (Klebsiella pneumoniae [22]): 9.3 mm; zone of inhibition at 250 µg/disc (Escherichia coli [23]): 14.9 mm; zone of inhibition at 250 µg/disc (Clostridium perfringens [24]): 12.6 mm; zone of inhibition at 250 µg/disc (Staphylococcus aureus [25]): 18.5 mm; zone of inhibition at 250 µg/disc (Enterococcus faecalis [26]): 13.8 mm; zone of inhibition at 250 µg/disc (Bacillus cereus [27]): 14.6 mm; zone of inhibition at 250 µg/disc (Candida albicans): 20.2 mm
4 | O/N=C/c1nccn1-c1ccccc1 | – | – | – | – | – | – | – | – | – | – | – | – | – | 50 (≈ 267 µM) | 25 (≈ 134 µM) | 100 (≈ 534 µM) | 50 (≈ 267 µM) | 100 (≈ 534 µM) | 100 (≈ 534 µM) | 6.25 (≈ 33.4 µM) | MIC (Bacillus cereus [19]): 50 µg/mL (≈ 267 µM); zone of inhibition at 250 µg/disc (Aspergillus fumigatus): 19.5 mm; zone of inhibition at 250 µg/disc (Talaromyces funiculosus): 17.9 mm; zone of inhibition at 250 µg/disc (Aeromonas hydrophila [20]): 17.7 mm; zone of inhibition at 250 µg/disc (Pseudomonas aeruginosa [21]): 15.8 mm; zone of inhibition at 250 µg/disc (Klebsiella pneumoniae [22]): 17.2 mm; zone of inhibition at 250 µg/disc (Escherichia coli [23]): 17.8 mm; zone of inhibition at 250 µg/disc (Clostridium perfringens [24]): 16.5 mm; zone of inhibition at 250 µg/disc (Staphylococcus aureus [25]): 10.1 mm; zone of inhibition at 250 µg/disc (Enterococcus faecalis [26]): 15.7 mm; zone of inhibition at 250 µg/disc (Bacillus cereus [27]): 15.4 mm; zone of inhibition at 250 µg/disc (Candida albicans): 16.4 mm
5 | CN(C)[C@@H]1C(O)=C(C(N)=O)C(=O)[C@@]2(O)C(O)=C3C(=O)c4c(O)cccc4[C@@](C)(O)[C@H]3C[C@@H]12 [TETRACYCLINE] | > 8 | 64 (≈ 144 µM) | 128 (≈ 288 µM) | 64 (≈ 144 µM) | 8 (≈ 18 µM) | 16 (≈ 36 µM) | 256 (≈ 576 µM) | 32 (≈ 72 µM) | 128 (≈ 288 µM) | 64 (≈ 144 µM) | 16 (≈ 36 µM) | 16 (≈ 36 µM) | 128 (≈ 288 µM) | – | – | – | – | – | – | – | MIC (Escherichia coli [28]): 16 µg/mL (≈ 36 µM)

Reference: ChEMBL document CHEMBL3091449, “Synthesis and antimicrobial profile of N-substituted imidazolium oximes and their monoquaternary salts against multidrug resistant bacteria” (2013)
